Experimental data taken from ChEMBL document CHEMBL1926538, “3,5-Disubstituted-thiazolidine-2,4-dione analogs as anticancer agents: design, synthesis and biological characterization” (Eur J Med Chem, 2012).
Activity calls are given as the source filed them. No cut-off for these calls is given here.

How the values were obtained:
[1] = target: Tyrosine-protein kinase ABL1 (Homo sapiens) (UniProt P00519); test: Inhibition of ABL at 10 uM
U-937 [2] = test: Induction of apoptosis in human U937 cells assessed as late apoptotic cells at 3 uM after 18 hrs by annexinV-propidium iodide staining-based flow cytometric analysis (reference value: 7.8%); assay type: functional
[3] = target: Insulin-like growth factor 1 receptor (Homo sapiens) (UniProt P08069); test: Inhibition of IGF1R at 10 uM
U-937 [4] = test: Induction of apoptosis in human U937 cells assessed as early apoptotic cells at 3 uM after 6 hrs by annexinV-propidium iodide staining-based flow cytometric analysis (reference value: 4.6%); assay type: functional
[5] = target: MAP/microtubule affinity-regulating kinase 3 (Homo sapiens) (UniProt P27448); test: Inhibition of c-TAK1 at 10 uM
Sequence of MAP/microtubule affinity-regulating kinase 3 (Homo sapiens) (P27448 whole entry, looked up): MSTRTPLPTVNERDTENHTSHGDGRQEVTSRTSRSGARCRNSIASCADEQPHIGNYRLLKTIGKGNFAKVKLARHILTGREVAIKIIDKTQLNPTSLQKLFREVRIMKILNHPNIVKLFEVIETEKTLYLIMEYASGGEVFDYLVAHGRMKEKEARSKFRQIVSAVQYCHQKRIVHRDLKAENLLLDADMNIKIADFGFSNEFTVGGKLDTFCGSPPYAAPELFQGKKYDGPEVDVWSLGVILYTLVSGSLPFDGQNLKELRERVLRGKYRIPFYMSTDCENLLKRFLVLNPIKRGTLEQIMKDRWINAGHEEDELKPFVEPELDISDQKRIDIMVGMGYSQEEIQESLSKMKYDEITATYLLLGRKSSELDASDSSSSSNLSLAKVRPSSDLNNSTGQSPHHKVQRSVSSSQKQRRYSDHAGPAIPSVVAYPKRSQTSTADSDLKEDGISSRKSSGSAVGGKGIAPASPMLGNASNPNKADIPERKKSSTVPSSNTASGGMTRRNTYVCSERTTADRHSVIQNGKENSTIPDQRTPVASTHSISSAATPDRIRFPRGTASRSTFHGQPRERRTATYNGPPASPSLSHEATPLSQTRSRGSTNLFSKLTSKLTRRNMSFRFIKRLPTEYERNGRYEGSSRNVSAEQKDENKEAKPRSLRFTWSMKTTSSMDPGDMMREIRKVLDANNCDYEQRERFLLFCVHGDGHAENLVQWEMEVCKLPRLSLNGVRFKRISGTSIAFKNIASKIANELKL

[6] = target: Calcium/calmodulin-dependent protein kinase type IV (Homo sapiens) (UniProt Q16566); test: Inhibition of CAMK4 at 10 uM
Sequence of Calcium/calmodulin-dependent protein kinase type IV (Homo sapiens) (Q16566 whole entry): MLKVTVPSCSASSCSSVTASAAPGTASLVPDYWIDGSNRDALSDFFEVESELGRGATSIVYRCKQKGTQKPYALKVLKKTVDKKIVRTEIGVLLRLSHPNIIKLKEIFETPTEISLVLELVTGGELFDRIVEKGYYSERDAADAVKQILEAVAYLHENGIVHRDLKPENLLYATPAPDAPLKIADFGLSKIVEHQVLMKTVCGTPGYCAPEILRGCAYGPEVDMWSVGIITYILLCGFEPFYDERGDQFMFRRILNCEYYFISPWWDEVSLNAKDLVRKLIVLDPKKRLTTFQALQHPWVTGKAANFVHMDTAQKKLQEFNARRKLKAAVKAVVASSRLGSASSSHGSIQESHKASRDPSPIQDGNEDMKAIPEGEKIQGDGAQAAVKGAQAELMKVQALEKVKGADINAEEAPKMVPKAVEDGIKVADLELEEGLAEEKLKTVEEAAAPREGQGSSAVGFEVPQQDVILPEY

U-937 [7] = test: Cell cycle arrest in human U937 cells assessed as accumulation at S-phase after 24 hrs by propidium iodide staining-based flow cytometric analysis; assay type: functional
Method in brief: (§1)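 Cells cultured in RPMI 1640 with 10% FBS and treated 24 h at the indicated concentrations. Stained with propidium iodide for 4 h at 4 °C in the dark. Flow cytometry gave the percentage of cells in G₀/G₁, S, G₂/M and sub-G₁ phases.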

DU-145 [8] = test: Induction of apoptosis in human DU145 cells assessed as late apoptotic cells at 20 uM after 24 hrs by annexinV-propidium iodide staining-based flow cytometric analysis (reference value: 5.1%); assay type: functional
U-937 [9] = test: Induction of apoptosis in human U937 cells assessed as viable cells at 10 uM after 6 hrs by annexinV-propidium iodide staining-based flow cytometric analysis (reference value: 80.3%); assay type: functional; settings: U-937, 6 h, read-out: Activity
[10] = target: Serine/threonine-protein kinase MARK1 (Homo sapiens) (UniProt Q9P0L2); test: Inhibition of MARK1 at 10 uM
U-937 [11] = test: Induction of apoptosis in human U937 cells assessed as viable cells at 3 uM after 3 hrs by annexinV-propidium iodide staining-based flow cytometric analysis (reference value: 86.3%); assay type: functional; settings: U-937, 3 h, read-out: Activity
U-937 [12] = test: Growth inhibition of human U937 cells after 72 hrs by MTS assay in presence of 320 uM AMPK activator AICA; assay type: functional, cell-based
Method in brief: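 U937 cells exposed 72 h, with or without AICA 320 µM, then MTS added. Absorbance read at 490 nm, expressed as percentage of untreated controls. Data are mean percentage viability, n = 6, error bars SEM.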

[13] = target: RAF proto-oncogene serine/threonine-protein kinase (Homo sapiens) (UniProt P04049); test: Inhibition of raf-mediated ERK phosphorylation in human U937 cells at 3 uM after 1 hr by Western blot analysis; assay type: cell-based; settings: U-937
Sequence of RAF proto-oncogene serine/threonine-protein kinase (Homo sapiens) (P04049 whole entry): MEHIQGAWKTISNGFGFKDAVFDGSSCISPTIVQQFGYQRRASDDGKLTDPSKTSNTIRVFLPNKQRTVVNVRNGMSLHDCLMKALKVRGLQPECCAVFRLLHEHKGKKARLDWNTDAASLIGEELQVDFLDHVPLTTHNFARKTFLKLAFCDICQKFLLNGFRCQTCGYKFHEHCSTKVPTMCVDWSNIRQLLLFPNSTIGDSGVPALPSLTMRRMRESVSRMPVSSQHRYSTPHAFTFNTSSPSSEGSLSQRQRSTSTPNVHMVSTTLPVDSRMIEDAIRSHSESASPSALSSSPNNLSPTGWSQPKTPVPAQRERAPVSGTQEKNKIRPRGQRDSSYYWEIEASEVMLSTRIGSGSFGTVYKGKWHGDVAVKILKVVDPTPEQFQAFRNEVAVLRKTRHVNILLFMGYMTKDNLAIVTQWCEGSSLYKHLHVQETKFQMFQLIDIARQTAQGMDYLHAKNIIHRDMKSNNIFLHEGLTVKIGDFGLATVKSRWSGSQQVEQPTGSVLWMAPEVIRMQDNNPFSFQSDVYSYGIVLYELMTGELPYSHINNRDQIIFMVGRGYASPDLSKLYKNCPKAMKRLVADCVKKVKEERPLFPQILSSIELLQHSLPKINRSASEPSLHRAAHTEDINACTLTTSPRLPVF
Method in brief: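 Cells in RPMI 1640 with 10% heat-inactivated FBS, 37 °C, 5% CO2; treated in growing medium (DU145 24 h; U937 1 h at 5 × 10⁵/mL). Lysed by sonication in SDS sample buffer with protease inhibitors plus 1 mM orthovanadate and pyrophosphate, boiled 5 min. Blots blocked in 5% milk, primary antibodies 1:1000 overnight at 4 °C, HRP secondary 1:2000, chemiluminescence; α-tubulin loading control.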

U-937 [14] = test: Induction of apoptosis in human U937 cells assessed as late apoptotic cells at 3 uM after 3 hrs by annexinV-propidium iodide staining-based flow cytometric analysis (reference value: 8.6%); assay type: functional
[15] = target: Ribosomal protein S6 kinase alpha-5 (Homo sapiens) (UniProt O75582); test: Inhibition of MSK1 at 10 uM
[16] = target: Serine/threonine-protein kinase D2 (Homo sapiens) (UniProt Q9BZL6); test: Inhibition of PKD2 at 10 uM
Sequence of Serine/threonine-protein kinase D2 (Homo sapiens) (Q9BZL6 whole entry): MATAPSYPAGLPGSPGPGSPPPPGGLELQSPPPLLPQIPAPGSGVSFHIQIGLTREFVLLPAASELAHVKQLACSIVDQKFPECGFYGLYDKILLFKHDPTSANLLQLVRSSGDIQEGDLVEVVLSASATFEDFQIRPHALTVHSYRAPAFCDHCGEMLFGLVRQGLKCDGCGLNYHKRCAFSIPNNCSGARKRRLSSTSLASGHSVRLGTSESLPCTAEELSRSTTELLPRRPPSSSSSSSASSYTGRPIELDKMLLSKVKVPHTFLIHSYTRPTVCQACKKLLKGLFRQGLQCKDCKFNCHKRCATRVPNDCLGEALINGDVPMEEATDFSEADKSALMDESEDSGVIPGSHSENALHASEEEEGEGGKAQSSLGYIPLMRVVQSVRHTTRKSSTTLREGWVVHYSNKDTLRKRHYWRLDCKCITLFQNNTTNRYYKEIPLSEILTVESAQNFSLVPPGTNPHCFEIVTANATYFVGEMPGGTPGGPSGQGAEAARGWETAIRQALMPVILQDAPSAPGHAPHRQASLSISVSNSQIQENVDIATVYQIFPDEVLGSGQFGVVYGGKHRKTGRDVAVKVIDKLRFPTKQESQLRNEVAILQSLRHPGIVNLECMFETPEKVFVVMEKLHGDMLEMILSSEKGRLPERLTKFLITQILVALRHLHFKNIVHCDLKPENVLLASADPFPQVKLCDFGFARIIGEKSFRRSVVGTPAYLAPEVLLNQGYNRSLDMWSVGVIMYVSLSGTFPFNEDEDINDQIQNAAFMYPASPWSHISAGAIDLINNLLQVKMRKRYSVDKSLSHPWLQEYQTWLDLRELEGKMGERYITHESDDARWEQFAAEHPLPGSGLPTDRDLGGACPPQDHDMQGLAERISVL

[17] = target: Calcium/calmodulin-dependent protein kinase type II subunit beta (Homo sapiens) (UniProt Q13554); test: Inhibition of CAMK2 at 10 uM
U-937 [18] = test: Cell cycle arrest in human U937 cells assessed as accumulation at S-phase at 15 uM after 24 hrs by propidium iodide staining-based flow cytometric analysis; assay type: functional; method in brief: as §1
U-937 [19] = test: Induction of apoptosis in human U937 cells assessed as necrotic cells at 3 uM after 3 hrs by annexinV-propidium iodide staining-based flow cytometric analysis (reference value: 2.3%); assay type: functional
U-937 [20] = test: Cell cycle arrest in human U937 cells assessed as sub-diploid apoptotic fraction at 15 uM after 24 hrs by propidium iodide staining-based flow cytometric analysis; assay type: functional; method in brief: as §1
U-937 [21] = test: Induction of apoptosis in human U937 cells assessed as late apoptotic cells at 3 uM after 6 hrs by annexinV-propidium iodide staining-based flow cytometric analysis (reference value: 13.8%); assay type: functional
[22] = target: Mitogen-activated protein kinase kinase kinase kinase 4 (Homo sapiens) (UniProt O95819); test: Inhibition of HGK at 10 uM
[23] = Growth inhibition of human NCI60 cells; assay type: functional
[24] = target: 3-phosphoinositide-dependent protein kinase 1 (Homo sapiens) (UniProt O15530); test: Inhibition of PDK1 at 10 uM
DU-145 [25] = test: Induction of apoptosis in human DU145 cells assessed as viable cells at 20 uM after 24 hrs by annexinV-propidium iodide staining-based flow cytometric analysis (reference value: 89%); assay type: functional; settings: DU-145, 24 h, read-out: Activity
[26] = target: MAP kinase p38 (Homo sapiens) (UniProt O15264+Q15759+Q16539+P53778); test: Inhibition p38 phosphorylation in human U937 cells at 1 to 10 uM after 1 hr by Western blot analysis; assay type: cell-based; settings: U-937
Method in brief: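 p38 blot in U937: cells at 5 × 10⁵/mL in RPMI 1640 plus 10% FBS, exposed 1 h, sonicated in SDS sample buffer containing phosphatase inhibitors, boiled; immunoblot with primary antibody overnight at 4 °C, HRP secondary, chemiluminescent detection.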

[27] = target: Protein kinase C beta type (Homo sapiens) (UniProt P05771); test: Inhibition of PKCbeta2 at 10 uM
Sequence of Protein kinase C beta type (Homo sapiens) (P05771 2-671 limits assumed): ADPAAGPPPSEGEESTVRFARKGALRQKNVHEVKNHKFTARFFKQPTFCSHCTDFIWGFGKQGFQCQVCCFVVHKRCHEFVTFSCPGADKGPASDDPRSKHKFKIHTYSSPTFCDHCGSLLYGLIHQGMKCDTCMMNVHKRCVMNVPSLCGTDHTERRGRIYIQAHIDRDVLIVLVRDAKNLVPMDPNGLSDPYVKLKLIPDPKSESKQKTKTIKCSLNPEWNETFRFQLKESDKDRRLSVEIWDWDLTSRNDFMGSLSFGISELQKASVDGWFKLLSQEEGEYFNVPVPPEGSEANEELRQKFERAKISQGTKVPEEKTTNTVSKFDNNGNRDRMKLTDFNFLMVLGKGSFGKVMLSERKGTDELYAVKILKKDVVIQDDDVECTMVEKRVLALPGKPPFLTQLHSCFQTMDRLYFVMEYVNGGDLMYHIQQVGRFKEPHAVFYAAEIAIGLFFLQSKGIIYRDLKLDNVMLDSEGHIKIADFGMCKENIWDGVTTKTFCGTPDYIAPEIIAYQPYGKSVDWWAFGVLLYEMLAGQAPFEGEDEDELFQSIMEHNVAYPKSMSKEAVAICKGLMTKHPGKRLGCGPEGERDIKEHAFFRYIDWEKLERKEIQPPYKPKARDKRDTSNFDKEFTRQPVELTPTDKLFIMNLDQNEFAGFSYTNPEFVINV

[28] = target: Dual specificity mitogen-activated protein kinase kinase 2 (Homo sapiens) (UniProt P36507); test: Inhibition of MEK2 at 10 uM
Sequence of Dual specificity mitogen-activated protein kinase kinase 2 (Homo sapiens) (P36507 whole entry): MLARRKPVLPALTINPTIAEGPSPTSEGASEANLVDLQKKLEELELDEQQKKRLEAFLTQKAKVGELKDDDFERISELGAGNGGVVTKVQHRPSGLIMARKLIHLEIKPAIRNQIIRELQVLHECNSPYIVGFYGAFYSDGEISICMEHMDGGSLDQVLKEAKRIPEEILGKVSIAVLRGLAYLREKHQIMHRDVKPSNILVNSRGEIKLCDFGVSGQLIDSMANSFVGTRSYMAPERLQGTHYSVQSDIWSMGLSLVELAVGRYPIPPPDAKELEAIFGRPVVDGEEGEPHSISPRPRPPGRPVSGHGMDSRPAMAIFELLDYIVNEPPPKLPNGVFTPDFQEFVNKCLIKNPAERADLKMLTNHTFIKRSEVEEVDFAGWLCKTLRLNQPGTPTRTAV

[29] = target: Insulin receptor (Homo sapiens) (UniProt P06213); test: Inhibition of INSR at 10 uM
[30] = target: c-Jun N-terminal kinase, JNK (Homo sapiens) (UniProt P45983+P53779+P45984); test: Inhibition JNK phosphorylation in human U937 cells at 1 to 10 uM after 1 hr by Western blot analysis; assay type: cell-based; settings: U-937
Method in brief: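 U937 cells at 5 × 10^5/mL were exposed to compound for 1 h, then sonicated in SDS/DTT sample buffer with protease inhibitors plus 1 mM orthovanadate and pyrophosphate, and boiled 5 min. Blots were blocked in 5% milk, probed with primary antibody overnight at 4 °C and 1:2000 HRP secondary, and read by chemiluminescence. α-Tubulin reprobe served as loading control. Blots shown represent one of three experiments.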

U-937 [31] = test: Induction of apoptosis in human U937 cells assessed as early apoptotic cells at 3 uM after 3 hrs by annexinV-propidium iodide staining-based flow cytometric analysis (reference value: 2.8%); assay type: functional

Sequence of Tyrosine-protein kinase ABL1 (Homo sapiens) (P00519 whole entry): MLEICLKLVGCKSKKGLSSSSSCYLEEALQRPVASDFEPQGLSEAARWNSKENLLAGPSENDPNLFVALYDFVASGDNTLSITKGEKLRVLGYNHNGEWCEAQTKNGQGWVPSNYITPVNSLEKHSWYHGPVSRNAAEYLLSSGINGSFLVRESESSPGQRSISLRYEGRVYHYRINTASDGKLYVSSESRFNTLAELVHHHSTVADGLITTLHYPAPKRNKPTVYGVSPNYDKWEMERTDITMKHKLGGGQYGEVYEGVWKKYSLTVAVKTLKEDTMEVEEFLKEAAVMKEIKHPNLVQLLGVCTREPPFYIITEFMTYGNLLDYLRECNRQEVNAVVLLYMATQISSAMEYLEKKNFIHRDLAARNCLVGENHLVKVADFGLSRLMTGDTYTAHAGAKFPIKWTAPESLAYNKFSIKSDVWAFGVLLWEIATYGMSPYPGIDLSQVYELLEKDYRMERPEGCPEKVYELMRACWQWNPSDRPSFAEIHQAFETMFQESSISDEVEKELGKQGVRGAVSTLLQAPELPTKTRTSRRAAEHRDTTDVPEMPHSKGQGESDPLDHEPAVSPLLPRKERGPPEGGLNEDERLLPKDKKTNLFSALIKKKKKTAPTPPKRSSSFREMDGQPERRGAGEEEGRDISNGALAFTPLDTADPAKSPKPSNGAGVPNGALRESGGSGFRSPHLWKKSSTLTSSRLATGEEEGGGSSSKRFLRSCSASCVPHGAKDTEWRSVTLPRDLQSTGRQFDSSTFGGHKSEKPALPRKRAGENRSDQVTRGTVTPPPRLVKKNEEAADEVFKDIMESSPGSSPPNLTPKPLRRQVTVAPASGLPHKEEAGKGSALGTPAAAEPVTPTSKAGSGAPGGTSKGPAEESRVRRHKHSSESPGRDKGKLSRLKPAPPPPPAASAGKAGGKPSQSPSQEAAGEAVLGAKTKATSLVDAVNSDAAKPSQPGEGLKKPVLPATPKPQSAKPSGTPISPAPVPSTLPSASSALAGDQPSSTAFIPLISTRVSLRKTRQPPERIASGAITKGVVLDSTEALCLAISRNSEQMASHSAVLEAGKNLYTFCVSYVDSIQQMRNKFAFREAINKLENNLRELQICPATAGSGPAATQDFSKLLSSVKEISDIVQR

NCCN1C(=O)S/C(=C\CCC2CCCCC2)C1=O
inhibition [1]: 6% | Activity (U-937 [2]): 5.7% | inhibition [3]: -5% | Activity (U-937 [4]): 3.8% | inhibition [5]: 6% | inhibition [6]: 71% | Activity (U-937 [7]): Dose-dependent effect | Activity (DU-145 [8]): 23% | viability at 10 µM (U-937 [9]): 40.2% | inhibition [10]: 0% | viability at 3 µM (U-937 [11]): 86.9% | growth inhibition (GI) (U-937 [12]): Active | inhibition [13]: Active | Activity (U-937 [14]): 7.7% | inhibition [15]: 6% | inhibition [16]: 0% | inhibition [17]: 60% | Activity (U-937 [18]): 31.4% | Activity (U-937 [19]): 1.9% | Activity (U-937 [20]): 64.3% | Activity (U-937 [21]): 16.5% | inhibition [22]: -1% | GI50 [23]: 1.4 µM | inhibition [24]: -2% | viability at 20 µM (DU-145 [25]): 65.5% | inhibition [26]: inactive | inhibition [27]: 16% | inhibition [28]: 27% | inhibition [29]: -2% | inhibition [30]: inactive | Activity (U-937 [31]): 3.5%
